Measured values from the array DNA melting data of Ke et al. (doi:10.1101/2024.01.08.574731).

Tests used:
[1] = folding enthalpy; higher = less favourable; fluorescence melt of hairpins on a sequencing array, two-state fit; conditions: sodium 0.088 M
Procedure, shortened: (§1)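 Melting temperature and folding enthalpy were obtained by bootstrapped two-state fitting. Fits used Cy3 fluorescence of library hairpins with annealed Cy3 and quencher oligos on a sequenced MiSeq flow cell, imaged in 50 mM Na-HEPES pH 8.0, 25 mM NaCl in 2.5 °C steps up to 60 °C and normalised to pre-quench Cy3 and control constructs. Four replicates were combined by inverse-variance weighting, and fitted temperatures were raised by 9.35 °C to match UV melts.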

[2] = melting temperature; fluorescence melt of hairpins on a sequencing array, two-state fit, raised by 9.35 °C to match UV melts; conditions: sodium 0.088 M
Procedure, shortened: as §1

| Sequence | folding enthalpy [1] | Tm [2] |
| --- | --- | --- |
| GGAACTGGAAACAGTTCC (((((((....))))))) | -42.7 kcal/mol | 65.7 °C |
| GGAACTGGAAACGGTTTC (.(((.(....).))).) | -17.9 kcal/mol | 30.4 °C |
| GGAAGACCGAAAGGTTCC (((..(((....)))))) | -16 kcal/mol | 37.4 °C |
| GGAAGAGGAAACTCTCCC ((.((((....)))).)) | -18.2 kcal/mol | 32.9 °C |
| GGAAGCCGAAAGGCATCC (((.(((....))).))) | -21.9 kcal/mol | 56.1 °C |
| GGAAGCCGAAAGGCGTCC (((.(((....))).))) | -14.6 kcal/mol | 61.6 °C |
| GGAAGCGAAAGCTATTCC ((((((....)))..))) | -14.1 kcal/mol | 35.8 °C |
| GGAAGCGAAAGCTCGTCC ((((((....)))..))) | -11.6 kcal/mol | 29.5 °C |
| GGAAGCGAAAGCTGCTCC ((((((....)))..))) | -11.8 kcal/mol | 37.9 °C |
| GGAAGCGAAAGCTGTCC ((((((....))).))) | -14.5 kcal/mol | 47.4 °C |
| GGAAGCGAAAGCTTATCC ((((((....)))..))) | -9.74 kcal/mol | 34.6 °C |
| GGAAGCTCGAAAGAGTCC (((..(((....)))))) | -11.6 kcal/mol | 26.2 °C |
| GGAAGGAAACTTCC (((((....))))) | -24.1 kcal/mol | 46 °C |
| GGAAGGACGAAAGTCTCC (((..(((....)))))) | -12.8 kcal/mol | 33.1 °C |
| GGAAGGCGAAAGCCCTCC (((.(((....))).))) | -16.8 kcal/mol | 48.7 °C |
| GGAAGGGCGAAAGCCTCC (((..(((....)))))) | -11.2 kcal/mol | 41.1 °C |
| GGAAGTCGAAAGACATCC (((.(((....))).))) | -25.2 kcal/mol | 48.2 °C |
| GGAAGTGCGAAAGCATCC (((..(((....)))))) | -10.6 kcal/mol | 31.3 °C |
| GGAAGTGGAAACACTTCC (((((((....))))))) | -54 kcal/mol | 61 °C |
| GGAAGTGGAAACACTTTC (.(((((....))))).) | -26.6 kcal/mol | 45.2 °C |
| GGAATAACGAAAGTTTCC (((..(((....)))))) | -14.8 kcal/mol | 32.5 °C |
| GGAATACCGAAAGGTTCC (((..(((....)))))) | -16.1 kcal/mol | 36.4 °C |
| GGAATACGAAAGTAATCC (((.(((....))).))) | -28.8 kcal/mol | 40.1 °C |

| Sequence | folding enthalpy [1] | Tm [2] |
| --- | --- | --- |
| GGAATAGCGAAAGCTTCC (((..(((....)))))) | -20.2 kcal/mol | 39.2 °C |
| GGAATAGGAAACTATTCC (((((((....))))))) | -41.4 kcal/mol | 52.7 °C |
| GGAATAGGAAACTATTTC (.(((((....))))).) | -29.1 kcal/mol | 30.6 °C |
| GGAATCACGAAAGTGTCC (((..(((....)))))) | -11.5 kcal/mol | 30.5 °C |
| GGAATCGAAAGATCTTCC ((((((....)))..))) | -20.9 kcal/mol | 30.6 °C |
| GGAATCGAAAGATGCTCC ((((((....)))..))) | -10.7 kcal/mol | 28.9 °C |
| GGAATCGAAAGATGGTCC ((((((....)))..))) | -8.55 kcal/mol | 25.8 °C |
| GGAATCGAAAGATGTTCC ((((((....)))..))) | -8.43 kcal/mol | 22.8 °C |
| GGAATGACGAAAGTCTCC (((..(((....)))))) | -13.3 kcal/mol | 28.8 °C |
| GGAATTGGAAACAGTTCC ((((.((....)).)))) | -27.3 kcal/mol | 42.9 °C |
| GGACAACGAAAGTTCTCC (((.(((....))).))) | -22.8 kcal/mol | 31.3 °C |
| GGACAAGGAAACTTGTTC (.(((((....))))).) | -25.9 kcal/mol | 43 °C |
| GGACACGAAAGTGACTCC ((((((....)))..))) | -14.2 kcal/mol | 40.6 °C |
| GGACACGAAAGTGGTTCC ((((((....)))..))) | -14.3 kcal/mol | 37.3 °C |
| GGACACGAAAGTGTATCC ((((((....)))..))) | -10.9 kcal/mol | 36.1 °C |
| GGACACGAAAGTGTTCC ((((((....))).))) | -17.5 kcal/mol | 56 °C |
| GGACACGGAAACACGTCC ((((..(....)..)))) | -21.8 kcal/mol | 36.4 °C |
| GGACAGAAATGTCC (((((....))))) | -25.9 kcal/mol | 53.2 °C |
| GGACAGCCGAAAGGCTCC (((..(((....)))))) | -7.98 kcal/mol | 31.2 °C |
| GGACAGGAAACTGTCC ((((((....)))))) | -43 kcal/mol | 62.8 °C |
| GGACAGGGAAACCCGTCC ((((.((....)).)))) | -34.1 kcal/mol | 50.8 °C |
| GGACAGGGAAACCTGTTC (.(((((....))))).) | -22.9 kcal/mol | 50 °C |
| GGACATACGAAAGTATCC (((..(((....)))))) | -10.9 kcal/mol | 26.8 °C |

| Sequence | folding enthalpy [1] | Tm [2] |
| --- | --- | --- |
| GGACATGCGAAAGCATCC (((..(((....)))))) | -10.8 kcal/mol | 28.6 °C |
| GGACCACGAAAGTGCTCC (((.(((....))).))) | -25.9 kcal/mol | 41.5 °C |
| GGACCAGGAAACCAGTCC ((((..(....)..)))) | -20.3 kcal/mol | 33.9 °C |
| GGACCAGGAAACCGGTCC (((((.(....).))))) | -35.3 kcal/mol | 54.6 °C |
| GGACCAGGAAACTGGCCC ((.((((....)))).)) | -35.4 kcal/mol | 52.3 °C |
| GGACCAGGAAACTGGTCC (((((((....))))))) | -32.4 kcal/mol | 68.1 °C |
| GGACCCCGAAAGGGCTCC (((.(((....))).))) | -16.3 kcal/mol | 48.6 °C |
| GGACCCGAAAGGGCTCC ((((((....))).))) | -23.1 kcal/mol | 58.6 °C |
| GGACCCGAAAGGGGGTCC ((((((....)))..))) | -27.1 kcal/mol | 63.8 °C |
| GGACCCGAAAGGGTGTCC ((((((....)))..))) | -14 kcal/mol | 47.1 °C |
| GGACCCGAAAGGGTTTCC ((((((....)))..))) | -8.05 kcal/mol | 37.1 °C |
| GGACCCGGAAACGAGCCC ((.(.((....)).).)) | -16 kcal/mol | 30.2 °C |
| GGACCCGGAAACGAGTCC ((((.((....)).)))) | -32.4 kcal/mol | 49.3 °C |
| GGACCGCGAAAGCGCTCC (((.(((....))).))) | -16.2 kcal/mol | 46.8 °C |
| GGACCGCGAAAGCGTCC (((.(((....)))))) | -17.1 kcal/mol | 59.6 °C |
| GGACCGGGAAACCGGCCC ((.((((....)))).)) | -19.9 kcal/mol | 57.9 °C |
| GGACCTCGAAAGAGTCC (((.(((....)))))) | -32.7 kcal/mol | 49.8 °C |
| GGACCTGGAAACAGGCCC ((.((((....)))).)) | -25.8 kcal/mol | 52.7 °C |
| GGACCTGGAAACAGGTCC (((((((....))))))) | -28.2 kcal/mol | 68.7 °C |
| GGACCTGGAAACAGGTTC (.(((((....))))).) | -27.5 kcal/mol | 52.7 °C |
| GGACCTGGAAACGGGTTC (.(((.(....).))).) | -26.6 kcal/mol | 38.6 °C |
| GGACGAGGAAACTCGTCC (((((((....))))))) | -44.4 kcal/mol | 68.8 °C |
| GGACGAGGAAACTCGTTC (.(((((....))))).) | -32.5 kcal/mol | 51.6 °C |

| Sequence | folding enthalpy [1] | Tm [2] |
| --- | --- | --- |
| GGACGAGGAAACTTGTCC ((((.((....)).)))) | -43.5 kcal/mol | 50.7 °C |
| GGACGCCGAAAGGCCTCC (((.(((....))).))) | -19.1 kcal/mol | 44.5 °C |
| GGACGCGAAAGCGGTCC ((((((....))).))) | -21.2 kcal/mol | 68.8 °C |
| GGACGCGGAAACACGTCC (((((.(....).))))) | -38.9 kcal/mol | 54.8 °C |
| GGACGGCGAAAGCCATCC (((.(((....))).))) | -23.7 kcal/mol | 50 °C |
| GGACGGCGAAAGCCCTCC (((.(((....))).))) | -20.5 kcal/mol | 41.4 °C |
| GGACGGGCGAAAGCCTCC (((..(((....)))))) | -10.5 kcal/mol | 33.7 °C |
| GGACGGGGAAACCCGCCC ((.((((....)))).)) | -34.1 kcal/mol | 58.7 °C |
| GGACGGGGAAACTCGTCC (((((.(....).))))) | -41 kcal/mol | 58 °C |
| GGACGTCCGAAAGGATCC (((..(((....)))))) | -14.9 kcal/mol | 25.8 °C |
| GGACGTGGAAACACATCC (((.(((....))).))) | -25.9 kcal/mol | 41.1 °C |
| GGACGTGGAAACATGTCC ((((.((....)).)))) | -38.5 kcal/mol | 53.7 °C |
| GGACTAGAAATAGTCC ((((((....)))))) | -33 kcal/mol | 52.9 °C |
| GGACTCCGAAAGGACTCC (((.(((....))).))) | -21.1 kcal/mol | 39.2 °C |
| GGACTCGAAAGAGGTCC ((((((....))).))) | -35.2 kcal/mol | 52.4 °C |
| GGACTCGAAAGAGTTCC ((((((....))).))) | -21.2 kcal/mol | 50.3 °C |
| GGACTGCGAAAGCAATCC (((.(((....))).))) | -12.7 kcal/mol | 47.8 °C |
| GGACTTGGAAACAAGTTC (.(((((....))))).) | -29.8 kcal/mol | 47.5 °C |
| GGAGACGAAAGTCAGTCC ((((((....)))..))) | -13.6 kcal/mol | 31.6 °C |
| GGAGACGAAAGTCCTCC ((((((....))).))) | -25 kcal/mol | 48.7 °C |
| GGAGACGAAAGTCGTCC ((((((....))).))) | -14.3 kcal/mol | 49.5 °C |
| GGAGACGAAAGTCTATCC ((((((....)))..))) | -12.5 kcal/mol | 32.8 °C |
